Key:
[1] = tested on: Mus musculus; assay: Hypnotic dose was determined by observing loss of righting reflex for a minimum period of 30 sec in 50% of treated mice after i.v. administration.; assay type: functional
Outline: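 Male CFLP mice (25–35 g), tested in the light period. Groups of eight received an i.v. lateral tail vein injection over 10 s (10 mL kg-1) on a μmol/kg dose series, e.g. 2–16, with extra doses added. Vehicle was saline for amine salts; standards were in HPCD/saline, emulsion or saline. HD50 with 95% confidence limits was obtained by probit analysis of the fraction showing LRR ≥30 s.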

[2] = molecular target: GABA-A receptor; anion channel; assay: The concentration required to inhibit 50% of binding of [35S]TBPS to Gamma-aminobutyric acid A receptor to rat whole brain membranes.; assay type: cell membranes
[3] = molecular target: GABA-A receptor; anion channel (Bos taurus) (UniProt P10063+P08220+P20237+P08219+P10064+P22300); assay: Concentration required to potentiate GABA-evoked currents in voltage-clamped bovine chromaffin cells by 300%; assay type: functional
Outline: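 Adult bovine chromaffin cells, primary culture, recorded 4 h to 2 days after plating. Whole-cell patch clamp, continuous superfusion with 140 mM NaCl, 2.8 mM KCl, 2 mM MgCl2, 1 mM CaCl2, 10 mM HEPES (pH 7.2). CsCl-based pipette solution, room temperature (18–22 °C). Currents filtered at 500 Hz. Steroid concentration enhancing the GABA-evoked response by 300% of control was interpolated; mean ± SEM of N cells.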

CC(=O)[C@H]1CC[C@H]2[C@@H]3CC[C@H]4C[C@H](O)[C@@H](N5CCO[C@@H](C)C5)C[C@]4(C)[C@H]3CC[C@]12C
HD50 [1]: 29 µM/kg
IC50 [2]: 424 nM

CC(=O)[C@H]1CC[C@H]2[C@@H]3CC[C@H]4C[C@H](O)[C@@H](N5CC(C)(C)OC(C)(C)C5)C[C@]4(C)[C@H]3C(=O)C[C@]12C
HD50 [1]: 8.3 µM/kg
IC50 [2]: 127 nM

CC1(C)CN([C@H]2C[C@@]3(C)[C@@H](CC[C@@H]4[C@@H]3CC[C@]3(C)[C@@H](C(=O)CO)CC[C@@H]43)C[C@@H]2O)CCO1
POT [3]: 310 nM
HD50 [1]: 18.4 µM/kg
IC50 [2]: 267 nM

CC(=O)[C@H]1CC[C@H]2[C@@H]3CC[C@H]4C[C@H](O)[C@@H](N5CC(C)(C)SC(C)(C)C5)C[C@]4(C)[C@H]3C(=O)C[C@]12C
HD50 [1]: 61.8 µM/kg
IC50 [2]: 231 nM

CC(=O)[C@H]1CC[C@H]2[C@@H]3CC[C@H]4C[C@H](O)[C@@H](N5CCOC(C)(C)C5)C[C@]4(C)[C@H]3C(=O)C[C@]12C
POT [3]: 700 nM
HD50 [1]: 9.8 µM/kg

CCO[C@H]1C[C@@]2(C)[C@@H](CC[C@@H]3[C@@H]2[C@H](N(C)C)C[C@]2(C)[C@@H](C(C)=O)CC[C@@H]32)C[C@@H]1O [MINAXOLONE]
HD50 [1]: 7.3 µM/kg

C[C@]12CC[C@@H](O)C[C@@H]1CC[C@@H]1[C@@H]2CC[C@]2(C)[C@@H](C(=O)CO)CC[C@@H]12
POT [3]: 300 nM
HD50 [1]: 18.5 µM/kg
IC50 [2]: 220 nM

CC(=O)[C@H]1CC[C@H]2[C@@H]3CC[C@H]4C[C@H](O)[C@@H](N5CCSCC5)C[C@]4(C)[C@H]3CC[C@]12C
HD50 [1]: 40.5 µM/kg

CC(=O)OCC(=O)[C@H]1CC[C@H]2[C@@H]3CC[C@H]4C[C@H](O)[C@@H](N5CCOC(C)(C)C5)C[C@]4(C)[C@H]3C(=O)C[C@]12C
POT [3]: 1300 nM
HD50 [1]: 21.1 µM/kg
IC50 [2]: 951 nM

CC(=O)[C@H]1CC[C@H]2[C@@H]3CC[C@H]4C[C@H](O)[C@@H](N5CCOC(c6ccccc6)(c6ccccc6)C5)C[C@]4(C)[C@H]3C(=O)C[C@]12C
HD50 [1]: 49.9 µM/kg
IC50 [2]: 497 nM

CC(=O)[C@H]1CC[C@H]2[C@@H]3CC[C@H]4C[C@H](O)[C@@H](N5CCOC(C)(C)C5)C[C@]4(C)[C@H]3CC[C@]12C
POT [3]: 120 nM
HD50 [1]: 17.4 µM/kg
IC50 [2]: 107 nM

CC(=O)[C@H]1CC[C@H]2[C@@H]3CC[C@H]4C[C@H](O)[C@@H](N5CCO[C@H](C)C5)C[C@]4(C)[C@H]3CC[C@]12C
POT [3]: 250 nM
HD50 [1]: 15 µM/kg
IC50 [2]: 369 nM

CC(=O)[C@H]1CC[C@H]2[C@@H]3CC[C@@H]4C[C@H](O)CC[C@]4(C)[C@H]3CC[C@]12C [ELTANOLONE]
POT [3]: 115 nM
HD50 [1]: 9.5 µM/kg
IC50 [2]: 117 nM

CC(=O)[C@H]1CC[C@H]2[C@@H]3CC[C@H]4C[C@H](O)[C@@H](N5CCOCC5)C[C@]4(C)[C@H]3CC[C@]12C
POT [3]: 215 nM
HD50 [1]: 22.2 µM/kg

CC(=O)[C@H]1CC[C@H]2[C@@H]3CC[C@H]4C[C@H](O)[C@@H](N5CCO[C@@H](Cc6ccccc6)C5)C[C@]4(C)[C@H]3C(=O)C[C@]12C
HD50 [1]: 12.8 µM/kg
IC50 [2]: 100 nM

CC(=O)[C@H]1CC[C@H]2[C@@H]3CC[C@H]4C[C@H](O)[C@@H](N5CCO[C@H](CC(C)C)C5)C[C@]4(C)[C@H]3C(=O)C[C@]12C
HD50 [1]: 6.5 µM/kg
IC50 [2]: 53 nM

CC(=O)SCC(=O)[C@H]1CC[C@H]2[C@@H]3CC[C@H]4C[C@H](O)[C@@H](N5CCOCC5)C[C@]4(C)[C@H]3CC[C@]12C
HD50 [1]: 33.8 µM/kg
IC50 [2]: 235 nM

CC[C@H]1CN([C@H]2C[C@@]3(C)[C@@H](CC[C@@H]4[C@@H]3CC[C@]3(C)[C@@H](C(C)=O)CC[C@@H]43)C[C@@H]2O)CCO1
HD50 [1]: 22.7 µM/kg

CC1(C)CN([C@H]2C[C@@]3(C)[C@@H](CC[C@H]4[C@@H]5CC[C@H](C(=O)CO)[C@@]5(C)CC(=O)[C@@H]43)C[C@@H]2O)CCO1
POT [3]: 4400 nM
HD50 [1]: 42.3 µM/kg
IC50 [2]: 5590 nM

C[C@]12C[C@H](N3CCOCC3)[C@@H](O)C[C@@H]1CC[C@@H]1[C@@H]2CC[C@]2(C)[C@@H](C(=O)CBr)CC[C@@H]12
HD50 [1]: 22.8 µM/kg
IC50 [2]: 148 nM

CC(=O)[C@H]1CC[C@H]2[C@@H]3CC[C@H]4C[C@H](O)[C@@H](N5CCO[C@H](C)C5)C[C@]4(C)[C@H]3C(=O)C[C@]12C
HD50 [1]: 17 µM/kg
IC50 [2]: 1140 nM

CC1(C)CN([C@H]2C[C@@]3(C)[C@@H](CC[C@@H]4[C@@H]3CC[C@]3(C)[C@@H](C(=O)CCl)CC[C@@H]43)C[C@@H]2O)CCO1
POT [3]: 380 nM
HD50 [1]: 17.6 µM/kg
IC50 [2]: 39 nM

CC[C@@H]1CN([C@H]2C[C@@]3(C)[C@@H](CC[C@@H]4[C@@H]3CC[C@]3(C)[C@@H](C(C)=O)CC[C@@H]43)C[C@@H]2O)CCO1
HD50 [1]: 11.2 µM/kg
IC50 [2]: 910 nM

CC(=O)[C@H]1CC[C@H]2[C@@H]3CC[C@H]4C[C@H](O)[C@@H](N5C[C@@H](C)O[C@@H](C)C5)C[C@]4(C)[C@H]3CC[C@]12C
HD50 [1]: 26 µM/kg

CC1(C)CN([C@H]2C[C@@]3(C)[C@@H](CC[C@H]4[C@@H]5CC[C@H](C(=O)CN=[N+]=[N-])[C@@]5(C)CC(=O)[C@@H]43)C[C@@H]2O)CCO1
HD50 [1]: 10.7 µM/kg
IC50 [2]: 2170 nM

CCC1(CC)CN([C@H]2C[C@@]3(C)[C@@H](CC[C@H]4[C@@H]5CC[C@H](C(C)=O)[C@@]5(C)CC(=O)[C@@H]43)C[C@@H]2O)CCO1
HD50 [1]: 12 µM/kg
IC50 [2]: 79 nM

CC(=O)SCC(=O)[C@H]1CC[C@H]2[C@@H]3CC[C@H]4C[C@H](O)[C@@H](N5CCOC(C)(C)C5)C[C@]4(C)[C@H]3C(=O)C[C@]12C
POT [3]: 245 nM
HD50 [1]: 7.9 µM/kg
IC50 [2]: 261 nM

C[C@]12C[C@H](N3CCOCC3)[C@@H](O)C[C@@H]1CC[C@H]1[C@@H]3CC[C@H](C(=O)CO)[C@@]3(C)CC(=O)[C@@H]12
HD50 [1]: 198.2 µM/kg
IC50 [2]: 1160 nM

CC(=O)[C@H]1CC[C@H]2[C@@H]3CC[C@H]4C[C@H](O)[C@@H](N5CCO[C@H](Cc6ccccc6)C5)C[C@]4(C)[C@H]3C(=O)C[C@]12C
HD50 [1]: 12.6 µM/kg
IC50 [2]: 131 nM

CCCCC1(CCCC)CN([C@H]2C[C@@]3(C)[C@@H](CC[C@H]4[C@@H]5CC[C@H](C(C)=O)[C@@]5(C)CC(=O)[C@@H]43)C[C@@H]2O)CCO1
HD50 [1]: 31.1 µM/kg
IC50 [2]: 53 nM

CC(=O)[C@H]1CC[C@H]2[C@@H]3CC[C@H]4C[C@H](O)[C@@H](N5CCSC(C)(C)C5)C[C@]4(C)[C@H]3CC[C@]12C
HD50 [1]: 51.9 µM/kg
IC50 [2]: 115 nM

CC1(C)CN([C@H]2C[C@@]3(C)[C@@H](CC[C@H]4[C@@H]5CC[C@H](C(=O)CCl)[C@@]5(C)CC(=O)[C@@H]43)C[C@@H]2O)CCO1
POT [3]: 450 nM
HD50 [1]: 13.4 µM/kg
IC50 [2]: 206 nM

CC(=O)[C@H]1CC[C@H]2[C@@H]3CC[C@H]4C[C@H](O)CC[C@]4(C)[C@H]3C(=O)C[C@]12C [ALFAXALONE]
POT [3]: 700 nM
HD50 [1]: 6.3 µM/kg

CC(=O)[C@H]1CC[C@H]2[C@@H]3CC[C@H]4C[C@H](O)[C@@H](N5CCSCC5)C[C@]4(C)[C@H]3C(=O)C[C@]12C
HD50 [1]: 20 µM/kg
IC50 [2]: 1390 nM

CC(=O)OCC(=O)[C@H]1CC[C@H]2[C@@H]3CC[C@H]4C[C@H](O)[C@@H](N5CCOC(C)(C)C5)C[C@]4(C)[C@H]3CC[C@]12C
HD50 [1]: 16.9 µM/kg
IC50 [2]: 387 nM

CCC[C@@H]1CN([C@H]2C[C@@]3(C)[C@@H](CC[C@H]4[C@@H]5CC[C@H](C(C)=O)[C@@]5(C)CC(=O)[C@@H]43)C[C@@H]2O)CCO1
HD50 [1]: 6.4 µM/kg
IC50 [2]: 142 nM

CCC[C@H]1CN([C@H]2C[C@@]3(C)[C@@H](CC[C@H]4[C@@H]5CC[C@H](C(C)=O)[C@@]5(C)CC(=O)[C@@H]43)C[C@@H]2O)CCO1
HD50 [1]: 10.8 µM/kg
IC50 [2]: 948 nM

CC1(C)CN([C@H]2C[C@@]3(C)[C@@H](CC[C@H]4[C@@H]5CC[C@H](C(=O)CSC#N)[C@@]5(C)CC(=O)[C@@H]43)C[C@@H]2O)CCO1
HD50 [1]: 10 µM/kg
IC50 [2]: 316 nM

CC[C@H]1CN([C@H]2C[C@@]3(C)[C@@H](CC[C@H]4[C@@H]5CC[C@H](C(C)=O)[C@@]5(C)CC(=O)[C@@H]43)C[C@@H]2O)CCO1
HD50 [1]: 15.1 µM/kg
IC50 [2]: 1490 nM

Source: ChEMBL document CHEMBL1130383, “Anesthetic activity of novel water-soluble 2 beta-morpholinyl steroids and their modulatory effects at GABAA receptors” (J Med Chem, 1997)
